GSTO1 inh = counter-screen for RBBP9 inhibitors: inhibitors of human GSTO1. P78417. recombinant GSTO1, activity-based probe fluorescence polarization. inhibition, % at 5.96 µM. 1.1% of 300,000 active. AID 1974;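 active = inhibition above the campaign mean inhibition plus 3 SD, cut at about 35% in these data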
Target sequence (P78417 whole entry, looked up): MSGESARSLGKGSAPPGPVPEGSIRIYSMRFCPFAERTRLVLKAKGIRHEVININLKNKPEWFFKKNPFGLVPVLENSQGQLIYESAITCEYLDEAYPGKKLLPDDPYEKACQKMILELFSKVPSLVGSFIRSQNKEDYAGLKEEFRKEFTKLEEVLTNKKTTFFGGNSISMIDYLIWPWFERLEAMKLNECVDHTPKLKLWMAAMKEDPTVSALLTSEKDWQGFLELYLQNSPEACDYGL
PAD4 inh = inhibitors of human PAD4; recombinant PAD4, RCA probe fluorescence polarization; AID 485272; inhibition, % at 6.36 µM; Q9UM07; 0.41% of 330,000 active;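 active = percent inhibition above a cutoff equal to the mean of all tested compounds plus 3 SD, cut at about 15% in these data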
Fh CTSL1 inh = counter-screen for PFM18AAP inhibitors: inhibitors of F. hepatica cathepsin L1 | recombinant F. hepatica cathepsin L1, Z-Leu-Arg-MCA fluorescence | inhibition, % at 5.96 µM | 0.49% of 300,000 active | AID 1906;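 active = inhibition above the mean of all tested compounds plus 3 SD, set per screening campaign, cut at about 17% in these data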
TDP2 inh = blocks human TDP2 phosphodiesterase activity; recombinant TDP2, T5PNP hydrolysis, p-nitrophenol absorbance 415 nm; inhibition, % at 12.8 µM; 0.34% of 370,000 active;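 active = inhibition above the mean of all tested compounds plus 3 SD, set per campaign, cut at about 25% in these data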
Target sequence (O95551 whole entry, looked up): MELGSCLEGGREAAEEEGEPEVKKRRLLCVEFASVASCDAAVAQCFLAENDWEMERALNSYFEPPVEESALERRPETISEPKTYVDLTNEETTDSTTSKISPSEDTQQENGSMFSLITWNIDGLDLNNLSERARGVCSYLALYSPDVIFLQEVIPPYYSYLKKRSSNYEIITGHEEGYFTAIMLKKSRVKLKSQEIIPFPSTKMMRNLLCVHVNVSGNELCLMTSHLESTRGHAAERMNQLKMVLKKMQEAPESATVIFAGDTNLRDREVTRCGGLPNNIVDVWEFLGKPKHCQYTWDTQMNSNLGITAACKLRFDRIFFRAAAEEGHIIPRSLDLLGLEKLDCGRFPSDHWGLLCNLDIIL
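System: recombinant human TDP2 / Amount: 120 nM TDP2 per well / Also added: 5 mM T5PNP chromogenic substrate / Doses: 12.8 µM single point, 1% DMSO / Incubation: 2 h at 37 °C / Detection: p-Nitrophenol epi absorbance / Evaluation: % inhibition relative to enzyme-containing and enzyme-free wells / Repeats: singlicate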
PRMT1 FP inh = inhibitors of human PRMT1. Q99873. recombinant PRMT1, activity-based probe fluorescence polarization. inhibition, % at 2.79 µM. 1.3% of 370,000 active;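 active = inhibition above about 21% made by adding two undisclosed values, limit read from the data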
Numbers stand for hits; n = inactive; x = no result shown. The list is not random: actives were taken first. Their share in the collection is about 2.5%.

SMILES	GSTO1 inh	PAD4 inh	Fh CTSL1 inh	TDP2 inh	PRMT1 FP inh
Cc1ccsc1-c1nc(-c2ccccc2)c(-c2ccccc2)[nH]1	n	n	19	n	n
COc1ccc(CN2CN3Cc4cc(F)ccc4C3CS2(=O)=O)cc1 (stereo unspecified)	x	x	x	n	n
CCCCS(=O)c1c(O)c2ccccc2[nH]c1=O (stereo unspecified)	n	n	n	n	22.2
Cc1c(CCO)c(=O)n(-c2ccccc2)n1S(=O)(=O)c1c(Cl)cc(Cl)cc1Cl	37	n	n	n	n
CCN(CC)C(=O)CC[C@@H]1CC[C@]2(CCCN(Cc3cccc4ccccc34)C2)O1	x	x	x	n	n
COc1ccc(N2CCCN(CC(=O)Nc3ccc(Cl)cc3)CC2)cc1	x	x	x	n	n
COCC(=O)OC1CCn2c1nc1c2C(=O)C(C)=C(NC(C)=O)C1=O (stereo unspecified)	x	x	x	88.7	n
CCOC(=O)c1c(NCc2ccccc2)n[nH]c1C	n	n	n	n	n
CS(=O)(=O)c1ccccc1C(=O)NC1CCCc2ccccc21 (stereo unspecified)	n	n	21	n	n
COC(=O)C1CN(Cc2ccccc2)CCS(=O)(=O)N1Cc1cn(Cc2cccc(Cl)c2)nn1 (stereo unspecified)	x	x	x	n	n
COC(=O)C12C=C3CC(C)=C3C(=O)N1Cc1[nH]c3ccccc3c1C2 (stereo unspecified)	x	x	x	n	n
Cc1ccccc1CS(=O)(=O)c1ncc(Cl)c(C(=O)Nc2ccc(F)cc2)n1	n	n	n	n	n
O=C1Nc2cnc(Cl)nc2Nc2ccc(Cl)cc21	x	x	x	n	n
CC(C)C[C@H](NC(=O)C1(c2ccccc2)CCN(C(=O)OC(C)(C)C)CC1)C(=O)N1CCC[C@H]1C(=O)O	n	n	41	n	n
COC(=O)c1cccc(Cn2ccc3ccc(-c4ccc5ccn(C(=O)c6ccccc6OC)c5c4)cc32)c1	x	x	x	n	n
COc1ccc(C(=O)OCCN(C)C2CN(Cc3cn(Cc4cccc(F)c4)nn3)S(=O)(=O)C2)cc1OC (stereo unspecified)	x	x	x	n	n
Cc1ccc(S(=O)(=O)/C(=C/Cl)NC(=O)c2ccccc2)cc1	n	n	97	n	n
COc1cc(OC)cc(-c2c(-c3cccs3)c3cc(Br)ccc3n2C)c1	x	n	x	n	25
Cc1cc(C(=O)CSc2nnnn2-c2ccccc2)c(C)n1CC1CCCO1 (stereo unspecified)	n	n	n	n	n
O=C(O)c1c(C(=O)O)c(-c2ccc(Cl)c(Cl)c2)n2c1CSC2	n	n	n	n	30.4
CN(Cc1ccc(Cl)cc1)C(=O)CCl	86.4	n	n	n	n
CC(=O)NC(NC(C)=O)c1ccc(N(C)C)cc1	n	n	n	n	n
COc1ccc2c(c1)CN1C(=O)N(Cc3ccc(F)cc3)S(=O)(=O)CC21 (stereo unspecified)	x	x	x	n	n
O=C(O)/C=C\C(=O)Nc1ccccc1C(=O)N1CCN(c2ccc(Cl)cc2)CC1	n	n	n	n	24
CCCCCCCCN1C(=O)[C@@H](CC(=O)NCc2ccc(C)o2)C[C@@]2(C(=O)OC)C1=C[C@H](COCc1ccccc1)O[C@@H]2C	x	x	x	n	n
SMILES	GSTO1 inh	PAD4 inh	Fh CTSL1 inh	TDP2 inh	PRMT1 FP inh
O=C(CSC1CS(=O)(=O)c2cc([N+](=O)[O-])ccc21)NNC(=O)c1ccc(Cl)cc1 (stereo unspecified)	n	n	n	n	22.7
Oc1ccccc1/C=N/Nc1cc(N2CCCC2)nc(N2CCCC2)n1	73	n	n	n	n
Cc1ccccc1CS(=O)(=O)Cc1ccc(C(=O)Nc2cccc(Cl)c2F)o1	x	x	x	n	n
O=c1c2cc3cccnc3nc2ncn1Cc1cccs1	x	x	x	n	n
C#CCN1C(=O)C(O)(CC(=O)/C=C/C=C/c2ccccc2)c2ccccc21 (stereo unspecified)	n	n	39	n	n
Oc1ccc(N2CCN(C(c3cccs3)c3nnnn3CCc3ccccc3)CC2)cc1 (stereo unspecified)	n	n	n	n	22
CCCCN(C(=O)c1cc(-c2ccc(F)cc2)nc2ccccc12)c1c(N)n(CCCC)c(=O)[nH]c1=O	x	x	x	n	n
O=C1C=C(c2ccccc2)C(=O)N1Nc1ccccc1	n	n	n	n	22
O=C(Nc1ccc(C(F)(F)F)cc1)OC1CC2CC1[C@H]1CCCCN1[C@H]2Cc1ccccc1 (stereo partly specified)	x	x	x	n	n
CC(=O)Oc1oc(-c2ccccc2)nc1/C=N/c1ccccn1	n	n	26	n	n
Cc1ccccc1C(=O)N(C)Cc1ccccc1	n	n	16.8	n	n
COC(CNC(=O)[C@H](Cc1c[nH]c2ccccc12)NC1(C(=O)NC2CCCCC2)CCCCC1)OC	x	x	x	n	n
CC(=O)NC1Sc2ccccc2N=C1c1ccccc1 (stereo unspecified)	n	n	n	n	26
CN1/C(=C\C=O)C(C)(C)c2ccccc21	n	n	n	n	n
CN(C)[C@@H]1CCN(c2cccc3c2S(=O)(=O)N(C2CC2)CCCO3)C1	x	x	x	n	n
O=S1(=O)c2ccccc2-c2c(nnn2CC2CCCCC2)CN1C1CC1	x	x	x	n	n
S=c1[nH]nc(-c2ccco2)n1/N=C/c1ccc(Cl)c(Cl)c1	n	n	n	n	22
COc1ccc(NC(=O)COC(=O)C(CC(C)C)N2C(=O)C3CC=CCC3C2=O)cc1Cl (stereo unspecified)	n	n	52.4	n	n
COc1cc(/C=N/Nc2nc3ccccc3[nH]2)cc(OC)c1O	73	n	n	n	n
c1ccc(Cc2nnc3sc(C4COc5ccccc5O4)nn23)cc1 (stereo unspecified)	n	n	18.3	n	n
COC(=O)CCCC1=CC2=CC(=O)C(C)(OC(=O)c3cccs3)C(=O)C2=CN1C1CCCC1 (stereo unspecified)	37	n	n	n	n
Nc1nc(CCl)nc(N(c2ccccc2)c2ccccc2)n1	77.9	n	n	n	n
Cc1c(N2C(=O)c3ccc4c5c(ccc(c35)C2=O)CC4)c(=O)n(-c2ccccc2)n1C	36	n	n	x	x
O=C1Nc2ccc(Cl)cc2/C1=C/C1CC=CCC1 (stereo unspecified)	n	n	47	n	n
O=C(NCCc1c[nH]c2ccccc12)OCc1cn(-c2ccc(F)cc2)nn1	x	x	x	n	n
SMILES	GSTO1 inh	PAD4 inh	Fh CTSL1 inh	TDP2 inh	PRMT1 FP inh
c1ccc2c(c1)CC1(CCCCC1)n1nnnc1-2	n	n	n	n	n
Cc1c(Cc2ccc3c(c2)OCO3)sc(NC(=O)c2cccc3ccccc23)c1C(N)=O	n	n	n	n	n
CCCOc1cccc(C2C(C(=O)c3ccco3)=C(O)C(=O)N2CCCn2ccnc2)c1 (stereo unspecified)	n	n	n	n	n
COc1ccc(-n2c(SCc3ccc([N+](=O)[O-])cc3)nnc2-c2ccco2)cc1	x	x	x	n	n
Cc1ccc(CN2CCN(C(=O)C3CCCO3)CC2)cc1 (stereo unspecified)	n	n	n	n	n
N=c1c2c(ccn1CCCCc1ccccc1)Oc1ccc3ccccc3c1C2c1ccccc1 (stereo unspecified)	x	x	x	n	n

Compound activity: PubChem BioAssay, The Scripps Research Institute Molecular Screening Center
